One test deals with Cannabinoid receptor 1 (Homo sapiens, UniProt P21554). As to the kind of experiment: Displacement of 3H-CP-55940 from recombinant full length human CB1 receptor expressed in HEK293 cell membranes after 90 mins by topcount scintillation counting analysis. (In general: In a radioligand displacement assay an active substance lowers the binding of a labelled ligand.)
The target in another test is Cannabinoid receptor 2 (Homo sapiens, UniProt P34972). The test is described as follows: Displacement of 3H-CP-55940 from recombinant full length human CB2 receptor expressed in HEK293 cell membranes after 90 mins by topcount scintillation counting analysis.
Test [1] concerns the target Transient receptor potential cation channel subfamily A member 1 (Rattus norvegicus, UniProt Q6RI86). As to the kind of experiment: Agonist activity at recombinant rat TRPA1 expressed in HEK293 cells assessed as increase in intracellular calcium level by Fluo4-AM probe based fluorescence assay. Format: cell-based. The method, boiled down:
(§1)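 HEK-293 cells stably expressing the channel, selected with G-418 (600 μg mL−1) and grown in MEM with 10% FBS and 2 mM glutamine at 37 °C, 5% CO2. Cells were loaded 1 h at room temperature in the dark with Fluo-4 AM (4 μM). Cells were washed and suspended in Tyrode's buffer pH 7.4, and fluorescence was read at 25 °C (ex 488/em 516 nm).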
In general terms: Calcium assays in cells follow changes in intracellular calcium, usually with a dye or a luminescent sensor.

The target of test [2] is Transient receptor potential cation channel subfamily M member 8 (Rattus norvegicus, UniProt Q8R455). The test is described as follows: Antagonist activity at recombinant rat TRPM8 expressed in HEK293 cells assessed as inhibition of icilin-induced intracellular calcium level incubated for 5 mins followed by agonist stimulation by Fluo4-AM probe based fluorescence assay. Format: cell-based. Put shortly:
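Rat TRPM8 HEK-293 cells were loaded with Fluo-4 AM and suspended in Tyrode's buffer pH 7.4. Compound was added 5 min before icilin (0.25 μM), and [Ca2+]i was read at 22 °C on a Peltier system. IC50 for half-maximal inhibition of the agonist response was taken from sigmoidal fits.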

The target of test [3] is T1, Transient receptor potential cation channel subfamily V member 2 (Rattus norvegicus, UniProt Q9WUD2).
T1 sequence (Q9WUD2 whole entry): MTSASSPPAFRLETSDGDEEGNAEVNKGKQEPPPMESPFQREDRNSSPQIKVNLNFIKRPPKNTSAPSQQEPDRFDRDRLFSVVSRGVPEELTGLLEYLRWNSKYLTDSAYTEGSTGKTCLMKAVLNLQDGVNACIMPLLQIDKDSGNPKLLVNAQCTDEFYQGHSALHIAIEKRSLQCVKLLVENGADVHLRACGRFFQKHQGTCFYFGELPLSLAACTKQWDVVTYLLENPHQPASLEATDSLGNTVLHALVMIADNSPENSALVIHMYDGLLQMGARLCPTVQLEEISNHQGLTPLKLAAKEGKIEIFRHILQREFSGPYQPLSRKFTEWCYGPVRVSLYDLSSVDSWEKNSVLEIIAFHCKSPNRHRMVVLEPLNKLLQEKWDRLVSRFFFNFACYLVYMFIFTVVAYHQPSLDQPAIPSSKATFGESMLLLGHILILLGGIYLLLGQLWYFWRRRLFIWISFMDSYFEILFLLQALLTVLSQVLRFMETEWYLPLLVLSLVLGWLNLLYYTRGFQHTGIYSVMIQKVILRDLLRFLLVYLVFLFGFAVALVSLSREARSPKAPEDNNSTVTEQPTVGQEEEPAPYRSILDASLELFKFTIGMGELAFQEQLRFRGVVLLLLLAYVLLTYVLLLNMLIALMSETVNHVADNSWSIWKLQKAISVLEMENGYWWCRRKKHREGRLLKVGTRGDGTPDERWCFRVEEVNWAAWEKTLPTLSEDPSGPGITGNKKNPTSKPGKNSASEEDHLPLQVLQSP
The test is described as follows: Agonist activity at recombinant rat TRPV2 expressed in HEK293 cells assessed as increase in intracellular calcium level by Fluo4-AM probe based fluorescence assay. Format: cell-based. Put shortly:
as §1

Test [4] deals with Transient receptor potential cation channel subfamily V member 4 (Rattus norvegicus, UniProt Q9ERZ8). The test is described as follows: Agonist activity at recombinant rat TRPV4 expressed in HEK293 cells assessed as increase in intracellular calcium level by Fluo4-AM probe based fluorescence assay. Format: cell-based. The method, boiled down: as §1
The target of test [5] is T2, Transient receptor potential cation channel, subfamily V, member 3 (Rattus norvegicus, UniProt E9PU00).
T2 sequence (E9PU00 whole entry): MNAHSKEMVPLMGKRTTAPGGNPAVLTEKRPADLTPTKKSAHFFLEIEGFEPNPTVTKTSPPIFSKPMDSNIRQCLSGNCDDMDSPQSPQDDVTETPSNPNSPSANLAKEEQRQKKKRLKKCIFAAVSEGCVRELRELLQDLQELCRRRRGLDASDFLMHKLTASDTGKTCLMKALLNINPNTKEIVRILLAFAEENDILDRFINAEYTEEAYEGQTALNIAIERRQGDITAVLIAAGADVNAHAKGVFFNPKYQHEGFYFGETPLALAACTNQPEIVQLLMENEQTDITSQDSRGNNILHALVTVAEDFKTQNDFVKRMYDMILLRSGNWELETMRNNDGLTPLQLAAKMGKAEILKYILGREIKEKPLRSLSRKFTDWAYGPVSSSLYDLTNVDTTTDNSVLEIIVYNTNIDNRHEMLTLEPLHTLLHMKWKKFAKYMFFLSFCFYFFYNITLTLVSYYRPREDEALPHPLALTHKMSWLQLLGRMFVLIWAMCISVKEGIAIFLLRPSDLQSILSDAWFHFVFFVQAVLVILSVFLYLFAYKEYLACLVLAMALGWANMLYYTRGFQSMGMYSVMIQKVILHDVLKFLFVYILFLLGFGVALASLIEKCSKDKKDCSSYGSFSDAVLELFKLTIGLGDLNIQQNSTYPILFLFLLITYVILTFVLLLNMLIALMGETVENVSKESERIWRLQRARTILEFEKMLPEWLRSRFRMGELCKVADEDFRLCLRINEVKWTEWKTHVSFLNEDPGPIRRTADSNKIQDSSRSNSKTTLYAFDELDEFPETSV
The test is described as follows: Agonist activity at recombinant rat TRPV3 expressed in HEK293 cells assessed as increase in intracellular calcium level by Fluo4-AM probe based fluorescence assay. It is filed as cell-based. The method, boiled down: as §1

Test [6] concerns the target Transient receptor potential cation channel subfamily V member 1 (Homo sapiens, UniProt Q8NER1). As to the kind of experiment: Agonist activity at human TRPV1 expressed in HEK293 cells assessed as increase in intracellular calcium level by Fluo4-AM probe based fluorescence assay. It is filed as cell-based. The method, boiled down: as §1

EC50 and IC50 data for 2 molecules are collected here from ChEMBL document CHEMBL4138251, “Iodine-Promoted Aromatization of p-Menthane-Type Phytocannabinoids” (J Nat Prod, 2018).

Transient receptor potential cation channel subfamily A member 1, sequence (Q6RI86 whole entry): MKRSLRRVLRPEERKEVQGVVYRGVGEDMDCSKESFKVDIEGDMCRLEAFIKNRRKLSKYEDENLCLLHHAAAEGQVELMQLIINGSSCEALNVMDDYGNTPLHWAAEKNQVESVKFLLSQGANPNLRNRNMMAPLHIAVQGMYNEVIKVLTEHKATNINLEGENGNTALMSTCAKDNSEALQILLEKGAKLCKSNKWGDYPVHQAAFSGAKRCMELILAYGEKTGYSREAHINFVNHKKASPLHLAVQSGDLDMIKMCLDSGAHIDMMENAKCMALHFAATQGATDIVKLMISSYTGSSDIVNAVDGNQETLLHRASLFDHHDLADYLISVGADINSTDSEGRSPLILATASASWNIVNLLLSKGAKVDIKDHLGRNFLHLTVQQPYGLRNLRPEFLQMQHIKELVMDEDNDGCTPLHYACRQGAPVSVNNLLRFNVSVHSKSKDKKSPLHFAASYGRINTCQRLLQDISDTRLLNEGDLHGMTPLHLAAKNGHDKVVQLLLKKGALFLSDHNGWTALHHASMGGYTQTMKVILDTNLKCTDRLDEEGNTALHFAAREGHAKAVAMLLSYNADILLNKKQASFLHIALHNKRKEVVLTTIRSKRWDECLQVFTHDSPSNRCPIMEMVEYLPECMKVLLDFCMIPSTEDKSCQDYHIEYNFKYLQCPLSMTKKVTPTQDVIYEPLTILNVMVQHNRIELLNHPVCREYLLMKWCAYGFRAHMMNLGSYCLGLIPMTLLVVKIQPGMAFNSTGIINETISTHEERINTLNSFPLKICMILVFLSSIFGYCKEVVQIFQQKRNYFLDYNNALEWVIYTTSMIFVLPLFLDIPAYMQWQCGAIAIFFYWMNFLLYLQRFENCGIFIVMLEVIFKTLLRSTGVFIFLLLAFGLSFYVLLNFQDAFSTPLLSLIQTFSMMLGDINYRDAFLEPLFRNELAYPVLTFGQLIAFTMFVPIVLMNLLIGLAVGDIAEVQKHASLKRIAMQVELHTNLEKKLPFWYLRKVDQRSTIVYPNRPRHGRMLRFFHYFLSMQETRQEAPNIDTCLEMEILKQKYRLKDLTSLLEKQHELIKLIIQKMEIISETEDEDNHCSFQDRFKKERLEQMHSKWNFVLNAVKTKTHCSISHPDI
Cannabinoid receptor 1, sequence (P21554 whole entry): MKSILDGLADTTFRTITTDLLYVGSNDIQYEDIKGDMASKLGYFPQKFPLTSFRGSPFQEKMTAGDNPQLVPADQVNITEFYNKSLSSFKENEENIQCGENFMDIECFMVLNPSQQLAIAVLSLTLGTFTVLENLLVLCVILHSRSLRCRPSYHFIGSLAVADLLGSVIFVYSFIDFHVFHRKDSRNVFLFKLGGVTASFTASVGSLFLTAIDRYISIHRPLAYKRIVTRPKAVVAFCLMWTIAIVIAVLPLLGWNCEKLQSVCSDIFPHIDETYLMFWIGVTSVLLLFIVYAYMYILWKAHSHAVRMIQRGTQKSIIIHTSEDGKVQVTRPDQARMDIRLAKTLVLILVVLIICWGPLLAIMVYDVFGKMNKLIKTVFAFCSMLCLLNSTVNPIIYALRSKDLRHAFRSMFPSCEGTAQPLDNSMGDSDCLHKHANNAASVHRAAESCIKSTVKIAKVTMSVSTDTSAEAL
Transient receptor potential cation channel subfamily M member 8, sequence (Q8R455 whole entry): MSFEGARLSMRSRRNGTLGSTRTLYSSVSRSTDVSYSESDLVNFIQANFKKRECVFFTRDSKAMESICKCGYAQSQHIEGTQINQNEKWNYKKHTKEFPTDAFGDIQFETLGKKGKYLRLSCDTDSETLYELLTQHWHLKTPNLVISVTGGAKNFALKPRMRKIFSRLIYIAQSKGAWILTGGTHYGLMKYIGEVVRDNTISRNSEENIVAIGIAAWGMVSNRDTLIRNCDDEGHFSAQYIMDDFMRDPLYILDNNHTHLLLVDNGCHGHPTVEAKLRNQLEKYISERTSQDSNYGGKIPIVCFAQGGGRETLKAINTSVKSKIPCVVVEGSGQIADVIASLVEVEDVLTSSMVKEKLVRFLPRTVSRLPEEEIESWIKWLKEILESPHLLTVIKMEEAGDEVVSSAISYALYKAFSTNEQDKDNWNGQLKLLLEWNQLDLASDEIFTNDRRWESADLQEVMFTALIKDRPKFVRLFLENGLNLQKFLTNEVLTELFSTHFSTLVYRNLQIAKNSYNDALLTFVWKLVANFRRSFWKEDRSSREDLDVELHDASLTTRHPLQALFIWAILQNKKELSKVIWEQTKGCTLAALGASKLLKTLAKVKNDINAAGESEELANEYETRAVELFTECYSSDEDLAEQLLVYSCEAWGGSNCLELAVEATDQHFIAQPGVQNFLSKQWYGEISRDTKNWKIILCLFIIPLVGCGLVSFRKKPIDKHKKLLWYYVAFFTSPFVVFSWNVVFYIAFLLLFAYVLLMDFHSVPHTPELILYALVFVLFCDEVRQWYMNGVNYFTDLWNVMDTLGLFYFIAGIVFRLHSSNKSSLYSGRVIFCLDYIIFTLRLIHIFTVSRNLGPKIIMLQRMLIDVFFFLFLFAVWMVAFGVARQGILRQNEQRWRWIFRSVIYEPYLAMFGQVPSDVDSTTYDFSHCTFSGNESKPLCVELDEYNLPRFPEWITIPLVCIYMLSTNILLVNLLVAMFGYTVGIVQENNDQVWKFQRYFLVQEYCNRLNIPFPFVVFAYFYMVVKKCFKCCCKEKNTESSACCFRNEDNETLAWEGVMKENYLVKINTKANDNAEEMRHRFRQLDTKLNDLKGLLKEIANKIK
Transient receptor potential cation channel subfamily V member 1, sequence (Q8NER1 whole entry): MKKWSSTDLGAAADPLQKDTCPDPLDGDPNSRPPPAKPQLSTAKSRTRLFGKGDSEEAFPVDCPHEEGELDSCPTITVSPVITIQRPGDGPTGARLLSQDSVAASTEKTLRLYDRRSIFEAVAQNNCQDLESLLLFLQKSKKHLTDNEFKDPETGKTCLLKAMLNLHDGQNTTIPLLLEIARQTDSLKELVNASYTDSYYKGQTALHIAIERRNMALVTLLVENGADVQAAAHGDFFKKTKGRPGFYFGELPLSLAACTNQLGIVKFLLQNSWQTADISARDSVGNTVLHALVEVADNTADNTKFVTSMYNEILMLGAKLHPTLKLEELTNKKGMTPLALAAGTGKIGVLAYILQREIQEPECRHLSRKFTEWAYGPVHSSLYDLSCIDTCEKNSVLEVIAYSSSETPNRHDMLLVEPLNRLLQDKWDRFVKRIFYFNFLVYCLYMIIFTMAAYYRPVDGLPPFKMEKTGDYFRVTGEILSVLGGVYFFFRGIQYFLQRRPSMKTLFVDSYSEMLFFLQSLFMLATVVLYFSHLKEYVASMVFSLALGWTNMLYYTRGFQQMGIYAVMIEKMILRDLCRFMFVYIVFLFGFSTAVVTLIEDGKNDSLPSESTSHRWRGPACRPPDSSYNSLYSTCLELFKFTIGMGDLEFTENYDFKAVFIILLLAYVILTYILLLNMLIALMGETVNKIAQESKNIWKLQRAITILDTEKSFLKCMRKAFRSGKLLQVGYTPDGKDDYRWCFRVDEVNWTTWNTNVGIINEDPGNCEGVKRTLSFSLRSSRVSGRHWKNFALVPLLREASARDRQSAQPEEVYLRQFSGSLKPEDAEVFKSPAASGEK
Transient receptor potential cation channel subfamily V member 4, sequence (Q9ERZ8 whole entry): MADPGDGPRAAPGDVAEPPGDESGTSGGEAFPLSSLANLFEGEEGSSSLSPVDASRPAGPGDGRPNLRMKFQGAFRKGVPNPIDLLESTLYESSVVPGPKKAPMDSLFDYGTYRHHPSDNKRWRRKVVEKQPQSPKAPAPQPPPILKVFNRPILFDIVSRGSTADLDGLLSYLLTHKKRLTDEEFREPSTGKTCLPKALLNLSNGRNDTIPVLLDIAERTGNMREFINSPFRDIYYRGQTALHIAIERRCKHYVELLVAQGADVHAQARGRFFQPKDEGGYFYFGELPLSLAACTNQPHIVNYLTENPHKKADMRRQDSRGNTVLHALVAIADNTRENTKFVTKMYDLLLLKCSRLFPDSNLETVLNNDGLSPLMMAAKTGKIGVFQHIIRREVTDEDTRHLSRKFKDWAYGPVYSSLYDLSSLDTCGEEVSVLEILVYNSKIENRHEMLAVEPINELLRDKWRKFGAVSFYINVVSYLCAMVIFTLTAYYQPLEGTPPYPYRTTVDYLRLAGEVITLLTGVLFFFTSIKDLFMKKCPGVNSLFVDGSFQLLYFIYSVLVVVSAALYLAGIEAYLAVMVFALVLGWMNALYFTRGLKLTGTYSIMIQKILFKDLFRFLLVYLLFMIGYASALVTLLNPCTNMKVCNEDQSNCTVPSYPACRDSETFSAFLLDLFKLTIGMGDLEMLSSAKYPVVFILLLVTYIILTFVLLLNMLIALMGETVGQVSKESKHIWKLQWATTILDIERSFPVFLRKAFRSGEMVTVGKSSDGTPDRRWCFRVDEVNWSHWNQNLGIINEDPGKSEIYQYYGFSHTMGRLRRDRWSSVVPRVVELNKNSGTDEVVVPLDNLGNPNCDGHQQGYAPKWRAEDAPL
Cannabinoid receptor 2, sequence (P34972 whole entry): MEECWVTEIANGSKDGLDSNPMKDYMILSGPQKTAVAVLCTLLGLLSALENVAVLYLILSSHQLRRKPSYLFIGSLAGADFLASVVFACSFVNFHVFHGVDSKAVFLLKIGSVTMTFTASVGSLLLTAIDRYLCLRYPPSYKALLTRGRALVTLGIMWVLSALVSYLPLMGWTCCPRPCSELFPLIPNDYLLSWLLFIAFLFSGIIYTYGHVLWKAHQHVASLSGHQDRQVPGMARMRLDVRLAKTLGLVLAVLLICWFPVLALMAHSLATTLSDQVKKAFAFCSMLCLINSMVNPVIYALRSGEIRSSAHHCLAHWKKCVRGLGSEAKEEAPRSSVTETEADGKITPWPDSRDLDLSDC

Turning to `CCCc1cc(O)c2c(c1)OC(C)(C)c1ccc(C)cc1-2`, the EC50 on Cannabinoid receptor 1 stood at 0.565 µM; on Cannabinoid receptor 2 it was 4.78 µM; in test [1], 0.2 µM; in test [3] it was 3.1 µM; in test [4] it was 7.3 µM; in test [5], 3.5 µM. In addition, the EC50 in test [6] turned out to be 6.6 µM. The IC50 in test [2] was found to be 0.5 µM.
Turning to `CCCCCc1cc(O)c2c(c1)OC(C)(C)c1ccc(C)cc1-2` [CANNABINOL], the EC50 is 0.075 µM at Cannabinoid receptor 1; 0.073 µM at Cannabinoid receptor 2; 0.18 µM in test [1]; 19 µM in test [3]; 16.1 µM in test [4]; 5.3 µM in test [5]. Further, in test [6], the EC50 is 6.2 µM. The half-maximal inhibitory concentration (IC50) in test [2] was found to be 0.21 µM.

Broadly, the EC50 is the concentration that produces a half-maximal response. Usually IC50 stands for the concentration that inhibits the measured activity by half.
